Reference: ChEMBL document CHEMBL2311271 (Eur J Med Chem, 2013)

Columns and labels:
Mus musculus = assay: Neurotoxicity in ip dosed C57BL/6 mouse assessed as tremble, twitch, jumping and supination response; format: toxicity, organism-based; details: in vivo
Summary of the method: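 C57BL/6 mice (9–12 weeks, 18–22 g), fasted overnight with water, dosed i.p. with 1.0–500 mg/kg in 0.5% CMC-Na; 10 per group (5 male, 5 female). Watched continuously 2 h for tremor, twitch, jumping, supination and other behavior, then intermittently to 24 h and occasionally to 14 days; killed day 14, with heart, liver and kidneys inspected.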

OS-RC-2 = assay: Cytotoxicity against human OS-RC2 cells by MTT assay; format: functional, cell-based
Summary of the method: (§1)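 Cells grown in RPMI-1640 with 10% fetal calf serum plus penicillin and streptomycin, 37 °C, 5% CO₂. Compounds in DMSO, final ≤2% (v/v), tested in 96-well cultures with MTT staining. IC₅₀ = concentration cutting optical density 50% versus untreated cells; three replicate wells per point; mean of three independent determinations.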

[1] = Antitumor activity against mouse Sarcoma 180 cells xenografted in mouse assessed as tumor inhibition at 2.5 mg/kg, ip qd for 7 days measured every 3 days for 21 days; format: functional; details: Sarcoma-180, ip, route intraperitoneal
A-375 = assay: Cytotoxicity against human A375 cells by MTT assay; format: functional, cell-based; summary of the method: as §1
786-0 = assay: Cytotoxicity against human 786-0 cells by MTT assay; format: functional, cell-based; summary of the method: as §1
KB = assay: Cytotoxicity against human KB cells by MTT assay; format: functional, cell-based; summary of the method: as §1
[2] = Cytotoxicity against human Blu-87 cells by MTT assay; format: functional, cell-based; summary of the method: as §1
[3] = Acute toxicity in ip dosed C57BL/6 mouse measured up to 14 days; format: organism-based; details: in vivo
Summary of the method: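 Healthy C57BL/6 mice (9–12 weeks, 18–22 g), fasted overnight, 10 per group (5 male, 5 female). Single i.p. dose, 1.0 to 500 mg/kg in 0.5% CMC-Na. Watched continuously for 2 h, intermittently over 24 h, then occasionally to day 14 for behaviour, deaths and delayed effects. Heart, liver and kidneys inspected at necropsy. LD50 derived graphically.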

769-P = assay: Cytotoxicity against human 769-P cells by MTT assay; format: functional, cell-based; summary of the method: as §1
U-251 = assay: Cytotoxicity against human U251 cells by MTT assay; format: functional, cell-based; summary of the method: as §1
A549 = assay: Cytotoxicity against human A549 cells by MTT assay; format: functional, cell-based; summary of the method: as §1
CWR22R = assay: Cytotoxicity against human 22Rv1 cells by MTT assay; format: functional, cell-based; summary of the method: as §1
SCaBER = assay: Cytotoxicity against human SCaBER cells by MTT assay; format: functional, cell-based; summary of the method: as §1
HT-29 = assay: Cytotoxicity against human HT-29 cells by MTT assay; format: functional, cell-based; summary of the method: as §1
[4] = tested on: Lewis lung carcinoma cell line; assay: Antitumor activity against mouse LLC cells xenografted in mouse assessed as tumor inhibition at 2.5 mg/kg, ip qd for 7 days measured every 3 days for 21 days; format: functional; details: route intraperitoneal
[5] = tested on: Lewis lung carcinoma cell line; assay: Antitumor activity against mouse LLC cells xenografted in mouse assessed as tumor inhibition at 1 mg/kg, ip qd for 7 days measured every 3 days for 21 days; format: functional; details: route intraperitoneal
[6] = Antitumor activity against mouse Sarcoma 180 cells xenografted in mouse assessed as tumor inhibition at 1 mg/kg, ip qd for 7 days measured every 3 days for 21 days; format: functional; details: Sarcoma-180, ip, route intraperitoneal
HepG2 = assay: Cytotoxicity against human HepG2 cells by MTT assay; format: functional, cell-based; summary of the method: as §1
BGC-823 = assay: Cytotoxicity against human BGC823 cells by MTT assay; format: functional, cell-based; summary of the method: as §1
MCF7 = assay: Cytotoxicity against human MCF7 cells by MTT assay; format: functional, cell-based; summary of the method: as §1
[7] = tested on: Lewis lung carcinoma cell line; assay: Antitumor activity against mouse LLC cells xenografted in mouse assessed as tumor inhibition at 20 mg/kg, ip qd for 7 days measured every 3 days for 21 days; format: functional; details: route intraperitoneal
HeLa = assay: Cytotoxicity against human HeLa cells by MTT assay; format: functional, cell-based; summary of the method: as §1
Bel-7402 = assay: Cytotoxicity against human Bel7402 cells by MTT assay; format: functional, cell-based; summary of the method: as §1
[8] = Antitumor activity against mouse Sarcoma 180 cells xenografted in mouse assessed as tumor inhibition at 20 mg/kg, ip qd for 7 days measured every 3 days for 21 days; format: functional; details: Sarcoma-180, ip, route intraperitoneal
[9] = tested on: Lewis lung carcinoma cell line; assay: Antitumor activity against mouse LLC cells xenografted in mouse assessed as tumor inhibition at 3 mg/kg, ip qd for 7 days measured every 3 days for 21 days; format: functional; details: route intraperitoneal
[10] = Antitumor activity against mouse Sarcoma 180 cells xenografted in mouse assessed as tumor inhibition at 3 mg/kg, ip qd for 7 days measured every 3 days for 21 days; format: functional; details: Sarcoma-180, ip, route intraperitoneal
[11] = Antitumor activity against mouse Sarcoma 180 cells xenografted in mouse assessed as tumor inhibition at 1.2 mg/kg, ip qd for 7 days measured every 3 days for 21 days; format: functional; details: Sarcoma-180, ip, route intraperitoneal
[12] = tested on: Lewis lung carcinoma cell line; assay: Antitumor activity against mouse LLC cells xenografted in mouse assessed as tumor inhibition at 1.2 mg/kg, ip qd for 7 days measured every 3 days for 21 days; format: functional; details: route intraperitoneal
[13] = tested on: Lewis lung carcinoma cell line; assay: Antitumor activity against mouse LLC cells xenografted in mouse assessed as tumor inhibition at 0.63 mg/kg, ip qd for 7 days measured every 3 days for 21 days; format: functional; details: route intraperitoneal
[14] = Antitumor activity against mouse Sarcoma 180 cells xenografted in mouse assessed as tumor inhibition at 0.63 mg/kg, ip qd for 7 days measured every 3 days for 21 days; format: functional; details: Sarcoma-180, ip, route intraperitoneal
[15] = tested on: Lewis lung carcinoma cell line; assay: Antitumor activity against mouse LLC cells xenografted in mouse assessed as tumor inhibition at 40 mg/kg, ip qd for 7 days measured every 3 days for 21 days; format: functional; details: route intraperitoneal
[16] = Antitumor activity against mouse Sarcoma 180 cells xenografted in mouse assessed as tumor inhibition at 40 mg/kg, ip qd for 7 days measured every 3 days for 21 days; format: functional; details: Sarcoma-180, ip, route intraperitoneal
[17] = tested on: Lewis lung carcinoma cell line; assay: Antitumor activity against mouse LLC cells xenografted in mouse assessed as tumor inhibition at 30 mg/kg, ip qd for 7 days measured every 3 days for 21 days; details: read-out: INH
[18] = Antitumor activity against mouse Sarcoma 180 cells xenografted in mouse assessed as tumor inhibition at 30 mg/kg, ip qd for 7 days measured every 3 days for 21 days; details: Sarcoma-180, ip, read-out: INH
[19] = Antitumor activity against mouse Sarcoma 180 cells xenografted in mouse assessed as tumor inhibition at 7.5 mg/kg, ip qd for 7 days measured every 3 days for 21 days; format: functional; details: Sarcoma-180, ip, route intraperitoneal
Summary of the method: (§2)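 Tumour cells passaged in mice for 7 days, then harvested. Viable cells (2 × 10⁶/mouse) injected s.c. into the armpit. Starting 24 h later, compound given i.p. once daily for 7 days, 10 female mice per group. Mice killed on day 21 after inoculation and tumours excised and weighed. Inhibition = (C − T)/C × 100, using mean tumour weights of treated (T) and negative control (C) groups.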

[20] = tested on: Lewis lung carcinoma cell line; assay: Antitumor activity against mouse LLC cells xenografted in mouse assessed as tumor inhibition at 7.5 mg/kg, ip qd for 7 days measured every 3 days for 21 days; format: functional; details: route intraperitoneal; summary of the method: as §2

| SMILES | Activity (Mus musculus) | IC50 (OS-RC-2) | IC50 (A-375) | IC50 (786-0) | IC50 (KB) | IC50 [2] | LD50 at 336 h [3] | IC50 (769-P) | IC50 (U-251) | IC50 (A549) | IC50 (CWR22R) | IC50 (SCaBER) | IC50 (HT-29) | IC50 (HepG2) | IC50 (BGC-823) | IC50 (MCF7) | IC50 (HeLa) | IC50 (Bel-7402) | other results |
| --- | --- | --- | --- | --- | --- | --- | --- | --- | --- | --- | --- | --- | --- | --- | --- | --- | --- | --- | --- |
| CCn1c2cc(OCc3c(F)c(F)c(F)c(F)c3F)ccc2c2cc[n+](Cc3ccccc3)c(C)c21.[Br-] | Non-toxic | 1.8 µM | 3.8 µM | 2.9 µM | 13.8 µM | 17.7 µM | 12.5 mg/kg | 13 µM | 6.6 µM | 1.8 µM | < 1.4 µM | 6.8 µM | 1.6 µM |  |  |  |  |  | inhibition in vivo at 2.5 mg/kg [1]: 36.9%; inhibition in vivo at 2.5 mg/kg [4]: 23.7% |
| Cc1c2c(cc[n+]1Cc1ccccc1)c1ccc(OCc3ccccc3)cc1n2CC(C)C.[Br-] | Non-toxic | 4.6 µM | 3.3 µM | < 1.5 µM | < 1.5 µM | 6.9 µM | 5 mg/kg | 2.4 µM | < 1.5 µM | 3.5 µM | < 1.5 µM | 4.6 µM | 3.4 µM |  |  |  |  |  | inhibition in vivo at 1 mg/kg [5]: 23.7%; inhibition in vivo at 1 mg/kg [6]: 52.6% |
| CCC(CC)Oc1ccc2c3ccnc(C)c3n(CCCc3ccccc3)c2c1 | Non-toxic |  |  |  |  |  | 100 mg/kg |  |  |  |  |  |  | 7.3 µM | 18.3 µM | 41.9 µM | 70.1 µM | 34.3 µM | inhibition in vivo at 20 mg/kg [7]: 27.1%; inhibition in vivo at 20 mg/kg [8]: 30.1% |
| CCn1c2cc(OCC(C)C)ccc2c2cc[n+](Cc3ccccc3)c(C)c21.[Br-] | Non-toxic | 10.6 µM | 7.8 µM | 8.5 µM | < 1.7 µM | 25.9 µM | 12.5 mg/kg | 5.2 µM | 17.3 µM | 11.6 µM |  | 34.1 µM | 4 µM | 9.6 µM | 10.6 µM | 11.1 µM | 4.9 µM | 3.2 µM | inhibition in vivo at 2.5 mg/kg [1]: 44.2%; inhibition in vivo at 2.5 mg/kg [4]: 30% |
| CCn1c2cc(OCCCc3ccccc3)ccc2c2cc[n+](Cc3ccccc3)c(C)c21.[Br-] | Non-toxic | 2.2 µM | 2.4 µM | 1.5 µM | < 1.5 µM | 17.3 µM | 15 mg/kg | 5 µM | 10.5 µM | 2.3 µM |  | 16.2 µM | 4.2 µM | 7.6 µM | 7.6 µM | 2.8 µM | 2.2 µM | 2.4 µM | inhibition in vivo at 3 mg/kg [9]: 27.2%; inhibition in vivo at 3 mg/kg [10]: 53.1% |
| CCC(CC)Oc1ccc2c3cc[n+](Cc4ccccc4)c(C)c3n(CCCc3ccccc3)c2c1.[Br-] | Non-toxic | 2.5 µM | < 1.5 µM | < 1.5 µM | < 1.5 µM | 2.1 µM | 6.25 mg/kg | < 1.5 µM | 2.1 µM | 2 µM | < 1.5 µM | 4.4 µM | 2 µM | 3.1 µM | 2.5 µM | 1.8 µM | 1.5 µM | 0.81 µM | inhibition in vivo at 1.2 mg/kg [11]: 41.5%; inhibition in vivo at 1.2 mg/kg [12]: 28% |
| Cc1c2c(cc[n+]1Cc1ccccc1)c1ccc(OCCCc3ccccc3)cc1n2CCCc1ccccc1.[Br-] | Non-toxic | 3.1 µM | < 1.5 µM | 2.2 µM | < 1.5 µM | 1.5 µM | 3.75 mg/kg | 2.9 µM | 0.74 µM | 3.3 µM | 2.3 µM | 7.7 µM | 2 µM | 3.8 µM | 2.5 µM | 6.6 µM | 3.1 µM | 2 µM | inhibition in vivo at 0.63 mg/kg [13]: 33.7%; inhibition in vivo at 0.63 mg/kg [14]: 46.1% |
| CCn1c2cc(OCC(C)C)ccc2c2ccnc(C)c21 | Non-toxic | 32 µM |  | 24.3 µM | 20.3 µM | 14.2 µM | 200 mg/kg | 27 µM | 44.6 µM | 30.3 µM |  | 16.4 µM | 16.9 µM | 20.8 µM | 29.8 µM | 13.2 µM | 23.3 µM | 21.9 µM | inhibition in vivo at 40 mg/kg [15]: 20.8%; inhibition in vivo at 40 mg/kg [16]: 27.8% |
| CCn1c2cc(OCCCc3ccccc3)ccc2c2ccnc(C)c21 | Non-toxic |  | 19.7 µM | 13.2 µM | 22.6 µM | 16.7 µM | 200 mg/kg | 22.6 µM | 28 µM | 22.6 µM |  | 6.5 µM | 11.8 µM | 11.4 µM | 11.9 µM | > 100 µM | 30.2 µM | 13.5 µM | inhibition in vivo at 40 mg/kg [15]: 21.7%; inhibition in vivo at 40 mg/kg [16]: 26% |
| O=P1(N(CCCl)CCCl)NCCCO1 (centres undefined) [CYCLOPHOSPHAMIDE ANHYDROUS] | Non-toxic |  |  |  |  |  |  |  |  |  |  |  |  |  |  |  |  |  | inhibition in vivo at 30 mg/kg [17]: 85.6%; inhibition in vivo at 30 mg/kg [18]: 88.7% |
| COc1ccc2c(c1)[nH]c1c(C)nccc12 [HARMINE] | Toxic |  |  |  |  |  |  |  |  |  |  |  |  |  |  |  |  |  | inhibition in vivo at 7.5 mg/kg [19]: 30.8%; inhibition in vivo at 7.5 mg/kg [20]: 33.7% |
